# pEC50, pIC50: −log10 of the molar value. Active and inactive are the calls of the source. No cut-off for these calls is given here.
# How the values were obtained:
# Hepatitis C virus [1] = assay: Antiviral activity against Hepatitis C virus genotype 1b infected in human Huh-luc replicon cells after 3 days by luciferase assay; assay type: functional, organism-based, Hepacivirus hominis; settings: subtype 1b, 72 h
# [2] = Cytotoxicity against human Hep2 cells assessed as reduction in cell viability after 3 days by CellTiter-Glo assay; assay type: cell-based; settings: HEp-2 cells
# Hepatitis C virus [3] = assay: Antiviral activity against Hepatitis C virus genotype 2a infected in human Huh-luc replicon cells after 3 days by luciferase assay; assay type: functional, organism-based, Hepacivirus hominis; settings: subtype 2a, 72 h
# BJ = assay: Antiproliferative activity against human BJ cells after 3 days by MTS assay; settings: 72 h
# MRC5 = assay: Antiproliferative activity against human MRC5 cells after 3 days by MTS assay; settings: MRC5, 72 h
# A549 = assay: Antiproliferative activity against human A549 cells after 3 days by MTS assay; assay type: functional, cell-based; settings: A549, 72 h
# CCRF-CEM [4] = assay: Antiproliferative activity against human CCRF-CEM cells after 3 days by MTS assay; assay type: functional, cell-based; settings: 72 h
# [5] = Antiproliferative activity against human CEM-DNR-bulk cells after 3 days by MTS assay; settings: 72 h
# HCT-116 [6] = assay: Antiproliferative activity against human HCT116 cells after 3 days by MTS assay; assay type: functional, cell-based; settings: HCT-116, 72 h
# HCT-116 [7] = assay: Antiproliferative activity against p53 gene knocked out human HCT116 cells after 3 days by MTS assay; assay type: functional, cell-based; settings: HCT-116, 72 h
# K562 = assay: Antiproliferative activity against human K562 cells after 3 days by MTS assay; assay type: functional, cell-based; settings: K562, 72 h
# [8] = Antiproliferative activity against human K562-TAX cells after 3 days by MTS assay; assay type: functional, cell-based; settings: 72 h
# U2OS = assay: Antiproliferative activity against human U2OS cells after 3 days by MTS assay; assay type: functional, cell-based; settings: 72 h
# HL-60 = assay: Antiproliferative activity against human HL60 cells after 72 hrs by XTT assay; assay type: functional, cell-based; settings: HL-60, 72 h
# HepG2 = assay: Antiproliferative activity against human HepG2 cells after 72 hrs by XTT assay; assay type: functional, cell-based; settings: HepG2, 72 h
# HeLa S3 = assay: Antiproliferative activity against human HeLaS3 cells after 72 hrs by XTT assay; assay type: functional, cell-based; settings: HeLa S3, 72 h
# CCRF-CEM [9] = assay: Induction of cell cycle arrest in human CCRF-CEM cells assessed as accumulation at subG1 phase at IC50 concentration after 24 hrs by propidium iodide-staining based flow cytometry (reference value: 3.45%); assay type: functional
# CCRF-CEM [10] = assay: Induction of cell cycle arrest in human CCRF-CEM cells assessed as accumulation at subG1 phase at 5 times IC50 concentration after 24 hrs by propidium iodide-staining based flow cytometry (reference value: 3.45%); assay type: functional
# CCRF-CEM [11] = assay: Induction of cell cycle arrest in human CCRF-CEM cells assessed as accumulation at G0/G1 phase at IC50 concentration after 24 hrs by propidium iodide-staining based flow cytometry (reference value: 39.70%); assay type: functional
# CCRF-CEM [12] = assay: Induction of cell cycle arrest in human CCRF-CEM cells assessed as accumulation at G0/G1 phase at 5 times IC50 concentration after 24 hrs by propidium iodide-staining based flow cytometry (reference value: 39.70%); assay type: functional
# CCRF-CEM [13] = assay: Induction of cell cycle arrest in human CCRF-CEM cells assessed as accumulation at S phase at IC50 concentration after 24 hrs by propidium iodide-staining based flow cytometry (reference value: 41.08%); assay type: functional
# CCRF-CEM [14] = assay: Induction of cell cycle arrest in human CCRF-CEM cells assessed as accumulation at S phase at 5 times IC50 concentration after 24 hrs by propidium iodide-staining based flow cytometry (reference value: 41.08%); assay type: functional
# CCRF-CEM [15] = assay: Induction of cell cycle arrest in human CCRF-CEM cells assessed as accumulation at G2/M phase at IC50 concentration after 24 hrs by propidium iodide-staining based flow cytometry (reference value: 19.22%); assay type: functional
# CCRF-CEM [16] = assay: Induction of cell cycle arrest in human CCRF-CEM cells assessed as accumulation at G2/M phase at 5 times IC50 concentration after 24 hrs by propidium iodide-staining based flow cytometry (reference value: 19.22%); assay type: functional
# CCRF-CEM [17] = assay: Inhibition of mitosis in human CCRF-CEM cells assessed Ser10 H3 phosphorylation positive cells at IC50 concentration after 24 hrs by flow cytometry relative to total cell population (reference value: 1.36%); assay type: functional; design: scale not given: the % may be the effect or the level left
# CCRF-CEM [18] = assay: Inhibition of mitosis in human CCRF-CEM cells assessed Ser10 H3 phosphorylation positive cells at 5 times IC50 concentration after 24 hrs by flow cytometry relative to total cell population (reference value: 1.36%); assay type: functional; design: scale not given: the % may be the effect or the level left
# CCRF-CEM [19] = assay: Inhibition of DNA synthesis in human CCRF-CEM cells assessed as DNA synthesis level at IC50 concentration after 24 hrs by BrdU incorporation assay (reference value: 43.39%); assay type: functional; design: scale not given: the % may be the effect or the level left
# CCRF-CEM [20] = assay: Inhibition of DNA synthesis in human CCRF-CEM cells assessed as DNA synthesis level at 5 times IC50 concentration after 24 hrs by BrdU incorporation assay (reference value: 43.39%); assay type: functional; design: scale not given: the % may be the effect or the level left
# CCRF-CEM [21] = assay: Inhibition of RNA synthesis in human CCRF-CEM cells assessed as RNA synthesis level at IC50 concentration after 24 hrs by BrU incorporation assay (reference value: 49.89%); assay type: functional; design: scale not given: the % may be the effect or the level left
# CCRF-CEM [22] = assay: Inhibition of RNA synthesis in human CCRF-CEM cells assessed as RNA synthesis level at 5 times IC50 concentration after 24 hrs by BrU incorporation assay (reference value: 49.89%); assay type: functional; design: scale not given: the % may be the effect or the level left
# Adenosine kinase [23] = target: T1, Adenosine kinase (Homo sapiens, UniProt P55263); assay: Substrate activity at recombinant human ADK assessed as compound phosphorylation at 50 uM after 20 mins in presence of [3H]-adenosine by UPLC; assay type: ADME
# Adenosine kinase [24] = target: T1, Adenosine kinase; assay: Inhibition of recombinant human ADK using [3H]-adenosine as substrate after 20 mins by TLC scanner-based analysis relative to control
# In short: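 ADK inhibition: 50 μM adenosine substrate with 10 μM test compound and 97 ng enzyme, 20 min at 37 °C.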
# [25] = Chemical stability of the compound assessed as compound remaining after 15 mins relative to control; assay type: physicochemical; settings: read-out: Stability
# [26] = Chemical stability of the compound assessed as compound remaining after 30 mins relative to control; assay type: physicochemical; settings: read-out: Stability
# [27] = Chemical stability of the compound assessed as compound remaining after 60 mins relative to control; assay type: physicochemical; settings: read-out: Stability
# [28] = Chemical stability of the compound assessed as compound remaining after 120 mins relative to control; assay type: physicochemical; settings: read-out: Stability
# [29] = Stability in human plasma assessed as compound remaining at 3.3 umol/L after 15 mins by RF-MS analysis relative to control; assay type: ADME, cell-free; settings: read-out: Stability
# [30] = Stability in human plasma assessed as compound remaining at 3.3 umol/L after 30 mins by RF-MS analysis relative to control; assay type: ADME, cell-free; settings: read-out: Stability
# [31] = Stability in human plasma assessed as compound remaining at 3.3 umol/L after 60 mins by RF-MS analysis relative to control; assay type: ADME, cell-free; settings: read-out: Stability
# [32] = Stability in human plasma assessed as compound remaining at 3.3 umol/L after 120 mins by RF-MS analysis relative to control; assay type: ADME, cell-free; settings: read-out: Stability
# [33] = Metabolic stability in human liver microsomes assessed as compound remaining at 5 umol/L after 15 mins relative to control; assay type: ADME, Microsome; settings: read-out: Stability
# In short: (§1)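 Human microsomal fraction; percent compound remaining over time.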
# [34] = Metabolic stability in human liver microsomes assessed as compound remaining at 5 umol/L after 30 mins relative to control; assay type: ADME, Microsome; settings: read-out: Stability; in short: as §1
# [35] = Metabolic stability in human liver microsomes assessed as compound remaining at 5 umol/L after 60 mins relative to control; assay type: ADME, Microsome; settings: read-out: Stability; in short: as §1
# [36] = Protein binding in human plasma; assay type: ADME, cell-free; settings: read-out: PPB (converted)
# [37] = Effective permeability of the compound at 20 umol/L by PAMPA; assay type: ADME; settings: 20 µM
# [38] = Mitochondrial toxicity in human OCI-AML2 cells assessed as reduction in oxidative phosphorylation-based viability after 72 hrs by CellTiterGlo assay; assay type: cell-based
# In short: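 OCI-AML2 leukemia cells, which rely on mitochondrial OXPHOS, treated for 3 days in a survival assay; IC50 reported.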
# Influenza A virus = assay: Antiviral activity against Influenza A virus (A/Mexico/4108/2009(H1N1)) infected in MDCK cells assessed as inhibited virus-induced cytopathic effect incubated for 2 days by XTT assay; assay type: functional, organism-based
# Human orthopneumovirus = assay: Antiviral activity against Human respiratory syncytial virus A2 infected in Hep2 cells assessed as reduction in virus-induced cytopathic effect incubated for 4 days by CellTiter-Glo viability reagent based assay; assay type: functional, organism-based
# Coxsackievirus B3 = assay: Antiviral activity against Human coxsackie B3 Nancy infected in human HeLa cells assessed as inhibited virus-induced cytopathic effect incubated for 2 days by XTT assay; assay type: functional, organism-based
# Human alphaherpesvirus 1 = assay: Antiviral activity against human herpesvirus 1 HF infected in African green monkey Vero cells assessed as inhibited virus-induced cytopathic effect incubated for 3 days by XTT assay; assay type: functional, organism-based
# dengue virus type 2 = assay: Antiviral activity against Dengue virus 2 Thailand/16681/84 infected in African green monkey Vero cells assessed as inhibition of virus replication incubated for 3 days by fluorescence microscopy; assay type: functional, organism-based
# T1 sequence (P55263 whole entry): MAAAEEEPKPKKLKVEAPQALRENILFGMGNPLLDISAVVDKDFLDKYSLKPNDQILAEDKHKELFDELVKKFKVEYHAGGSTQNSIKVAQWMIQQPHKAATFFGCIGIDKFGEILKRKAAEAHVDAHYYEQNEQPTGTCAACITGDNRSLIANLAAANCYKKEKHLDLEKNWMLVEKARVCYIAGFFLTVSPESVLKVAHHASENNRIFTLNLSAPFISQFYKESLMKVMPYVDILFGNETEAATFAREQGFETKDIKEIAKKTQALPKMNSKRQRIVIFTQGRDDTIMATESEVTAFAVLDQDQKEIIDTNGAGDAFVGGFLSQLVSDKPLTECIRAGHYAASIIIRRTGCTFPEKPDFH
smiles,measurement,setting,value
CSc1ncnc2c1c1c(ccn1C)n2[C@@H]1O[C@H](CO)[C@@H](O)[C@H]1O,pEC50,Hepatitis C virus [1],7.40
same,CC50 at 72 h,[2],> 44400 nM
same,pEC50,Hepatitis C virus [3],6.89
same,pIC50,BJ,5.29
same,pIC50,MRC5,< 4.30
same,pIC50,A549,< 4.30
same,pIC50,CCRF-CEM [4],6.47
same,pIC50,[5],< 4.30
same,pIC50,HCT-116 [6],6.52
same,pIC50,HCT-116 [7],6.42
same,pIC50,K562,6.41
same,pIC50,[8],4.30
same,pIC50,U2OS,5.85
same,pIC50,HL-60,6.24
same,pIC50,HepG2,5.82
same,pIC50,HeLa S3,5.87
same,Activity,CCRF-CEM [9],5.61%
same,Activity,CCRF-CEM [10],12.67%
same,Activity,CCRF-CEM [11],26.28%
same,Activity,CCRF-CEM [12],40.55%
same,Activity,CCRF-CEM [13],56.36%
same,Activity,CCRF-CEM [14],42.94%
same,Activity,CCRF-CEM [15],17.36%
same,Activity,CCRF-CEM [16],16.52%
same,Activity,CCRF-CEM [17],0.33%
same,Activity,CCRF-CEM [18],1.49%
same,Activity,CCRF-CEM [19],30.41%
same,Activity,CCRF-CEM [20],7.8%
same,Activity,CCRF-CEM [21],21.43%
same,Activity,CCRF-CEM [22],3.56%
same,Activity,Adenosine kinase [23],33%
same,pIC50,Adenosine kinase [24],< 5.00
same,remaining at 0.25 h,[25],100%
same,remaining at 0.5 h,[26],99%
same,remaining at 1 h,[27],98%
same,remaining at 2 h,[28],97%
same,"remaining at 0.25 h, 3.3 µM",[29],100%
same,"remaining at 0.5 h, 3.3 µM",[30],99%
same,"remaining at 1 h, 3.3 µM",[31],98%
same,"remaining at 2 h, 3.3 µM",[32],98%
same,"remaining at 0.25 h, 5 µM",[33],99%
same,"remaining at 0.5 h, 5 µM",[34],99%
same,"remaining at 1 h, 5 µM",[35],97%
same,fraction unbound,[36],0.11
same,log(permeability),[37],-5.69
same,IC50 at 72 h,[38],160 nM
same,Activity,Influenza A virus,inactive
same,Activity,Human orthopneumovirus,inactive
same,Activity,Coxsackievirus B3,inactive
same,Activity,Human alphaherpesvirus 1,inactive
same,Activity,dengue virus type 2,inactive
COc1ncnc2c1c1c(ccn1C)n2[C@@H]1O[C@H](CO)[C@@H](O)[C@H]1O,pEC50,Hepatitis C virus [1],7.05
same,CC50 at 72 h,[2],> 44400 nM
same,pEC50,Hepatitis C virus [3],6.55
same,pIC50,BJ,5.35
same,pIC50,MRC5,4.30
same,pIC50,A549,< 4.30
same,pIC50,CCRF-CEM [4],6.36
same,pIC50,[5],< 4.30
same,pIC50,HCT-116 [6],6.44
same,pIC50,HCT-116 [7],6.21
same,pIC50,K562,6.29
same,pIC50,[8],< 4.30
same,pIC50,U2OS,5.89
same,pIC50,HL-60,5.84
same,pIC50,HepG2,5.59
same,pIC50,HeLa S3,5.82
same,Activity,CCRF-CEM [9],3.68%
same,Activity,CCRF-CEM [10],13.86%
same,Activity,CCRF-CEM [11],37.73%
same,Activity,CCRF-CEM [12],47.62%
same,Activity,CCRF-CEM [13],45.08%
same,Activity,CCRF-CEM [14],36.98%
same,Activity,CCRF-CEM [15],17.2%
same,Activity,CCRF-CEM [16],15.4%
same,Activity,CCRF-CEM [17],1.48%
same,Activity,CCRF-CEM [18],1.5%
same,Activity,CCRF-CEM [19],31.44%
same,Activity,CCRF-CEM [20],12.29%
same,Activity,CCRF-CEM [21],31.19%
same,Activity,CCRF-CEM [22],28.3%
same,Activity,Adenosine kinase [23],47%
same,pIC50,Adenosine kinase [24],< 5.00
same,Activity,Influenza A virus,inactive
same,Activity,Human orthopneumovirus,inactive
same,Activity,Coxsackievirus B3,inactive
same,Activity,Human alphaherpesvirus 1,inactive
same,Activity,dengue virus type 2,inactive
